Data published in ChEMBL document CHEMBL1155462, “Structure-activity relationship for thiohydantoin androgen receptor antagonists for castration-resistant prostate cancer (CRPC)” (J Med Chem, 2010).
The source made the active and inactive calls. The rule behind the calls is not given here.

Experiments:
LNCaP [1] = assay: Inhibition of prostate specific antigen expression in human LNCAP cells in presence of fetal bovine serum; assay type: functional, cell-based
LNCaP [2] = assay: Inhibition of prostate specific antigen secretion in human LNCAP cells expressing androgen receptor at 1.25 to 10 uM in presence of charcoal stripped serum; assay type: functional, cell-based
Procedure, shortened: (§1)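 LNCaP/AR cells were made by viral infection with an AR cDNA to express 3–5 fold higher AR levels, mimicking CRPC. They were assayed in charcoal-stripped serum to mimic androgen depletion. Read-out was PSA level, with DMSO as the vehicle.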

LNCaP [3] = assay: Inhibition of prostate specific antigen secretion in human LNCAP cells expressing androgen receptor in presence of charcoal stripped serum; assay type: functional, cell-based; procedure, shortened: as §1
Serum = assay: Drug level in SCID mouse serum at 10 mg/kg, iv; assay type: ADME, organism-based; design: dose 10 mg/kg, route intravenous; conditions: in vivo, read-out: Drug uptake
LNCaP [4] = assay: Inhibition of prostate specific antigen expression in human LNCAP cells at 100 to 1000 nM in presence of fetal bovine serum; assay type: functional, cell-based
LNCaP [5] = assay: Inhibition of prostate specific antigen expression in human LNCAP cells at 0.625 to 20 uM in presence of fetal bovine serum; assay type: functional, cell-based
[6] = molecular target: T1, Androgen receptor (Rattus norvegicus) (UniProt P15207); assay: Antagonist activity at androgen receptor in rat prostate gland at 0.625 to 20 uM by luciferase reporter gene assay; assay type: functional, tissue-based
T1 sequence (whole entry): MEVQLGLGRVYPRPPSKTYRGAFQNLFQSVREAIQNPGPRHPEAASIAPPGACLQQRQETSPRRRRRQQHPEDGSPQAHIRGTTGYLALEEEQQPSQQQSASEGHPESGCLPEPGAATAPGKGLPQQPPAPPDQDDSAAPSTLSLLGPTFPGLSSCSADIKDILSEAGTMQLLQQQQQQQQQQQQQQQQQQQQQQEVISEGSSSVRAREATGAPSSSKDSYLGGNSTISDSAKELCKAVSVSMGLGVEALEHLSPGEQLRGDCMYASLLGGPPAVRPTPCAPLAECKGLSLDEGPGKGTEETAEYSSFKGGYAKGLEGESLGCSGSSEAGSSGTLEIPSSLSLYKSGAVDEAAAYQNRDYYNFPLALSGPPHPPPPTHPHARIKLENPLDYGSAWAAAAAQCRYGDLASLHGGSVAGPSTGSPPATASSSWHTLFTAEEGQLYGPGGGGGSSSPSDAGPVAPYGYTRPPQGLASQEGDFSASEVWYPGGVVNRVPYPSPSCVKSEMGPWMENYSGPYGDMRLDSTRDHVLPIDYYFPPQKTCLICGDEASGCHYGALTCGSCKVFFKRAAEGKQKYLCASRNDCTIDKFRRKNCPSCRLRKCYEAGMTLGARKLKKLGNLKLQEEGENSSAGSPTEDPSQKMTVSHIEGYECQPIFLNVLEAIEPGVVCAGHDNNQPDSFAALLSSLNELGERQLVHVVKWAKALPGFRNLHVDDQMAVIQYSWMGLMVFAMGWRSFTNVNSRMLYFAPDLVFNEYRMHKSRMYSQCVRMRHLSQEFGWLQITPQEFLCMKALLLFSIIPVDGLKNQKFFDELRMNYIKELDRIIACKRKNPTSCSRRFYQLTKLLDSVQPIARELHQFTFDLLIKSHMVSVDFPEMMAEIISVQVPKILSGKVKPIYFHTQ

LNCaP [7] = assay: Inhibition of prostate specific antigen expression in human LNCAP cells at 0.625 to 5 uM in presence of fetal bovine serum; assay type: functional, cell-based
LNCaP [8] = assay: Inhibition of prostate specific antigen expression in human LNCAP cells at 1.25 to 10 uM in presence of fetal bovine serum; assay type: functional, cell-based
[9] = molecular target: T1, Androgen receptor (Rattus norvegicus); assay: Antagonist activity at androgen receptor in rat prostate gland at 1.25 to 10 uM by luciferase reporter gene assay; assay type: functional, tissue-based
LAPC4 [10] = assay: Antitumor activity against human castration and bicalutamide-resistant LAPC4 cells xenografted in SCID mouse assessed as change in tumor volume at 10 mg/kg measured up to 20 days; assay type: functional, organism-based; design: dose 10 mg/kg
LAPC4 [11] = assay: Antitumor activity against human castration and bicalutamide-resistant LAPC4 cells xenografted in SCID mouse assessed as change in tumor volume measured up to 50 days; assay type: functional
LNCaP [12] = assay: Cytostatic activity against human castration-resistant LNCAP cells expressing androgen receptor xenografted in SCID mouse assessed as change in tumor size at 10 mg/kg qd measured up to 18 days; assay type: functional, organism-based; design: dose 10 mg/kg
LNCaP [13] = assay: Cytostatic activity against human castration-resistant LNCAP cells expressing androgen receptor xenografted in SCID mouse assessed as change in tumor size at 50 mg/kg qd measured up to 18 days; assay type: functional, organism-based; design: dose 50 mg/kg
LNCaP [14] = assay: Antitumor activity against human castration-resistant LNCAP cells expressing androgen receptor xenografted in SCID mouse assessed as change in tumor size at 10 mg/kg qd for 31 days; assay type: functional, organism-based; design: dose 10 mg/kg
Procedure, shortened: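 AR-overexpressing LNCaP cells were injected subcutaneously into the flanks of castrated SCID mice. Once tumors reached about 100–200 cubic mm, mice were randomized into groups of six. Vehicle or compound was given orally every day, and tumor volume change was followed.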

LNCaP [15] = assay: Inhibition of prostate specific antigen secretion in human LNCAP cells expressing androgen receptor at 100 to 1000 nM in presence of charcoal stripped serum; assay type: functional, cell-based; procedure, shortened: as §1

CNC(=O)CCCc1ccc(N2C(=S)N(c3ccc(C#N)c(C(F)(F)F)c3)C(=O)C23CCC3)cc1
IC50 (LNCaP [1]): 92 nM
inhibition (LNCaP [2]): Active
IC50 (LNCaP [3]): 92 nM
concentration (Serum): 390 µM
Activity (LNCaP [4]): Active

Cc1ccc(N2C(=S)N(c3ccc(C#N)c(C(F)(F)F)c3)C(=O)C2(C)C)cc1
Activity (LNCaP [5]): Active
Activity [6]: inactive
Activity (LNCaP [7]): Active
Activity (LNCaP [8]): Active
Activity [9]: Active
Activity (LAPC4 [10]): Active

Cc1ccc(N2C(=S)N(c3ccc(C#N)c(C(F)(F)F)c3)C(=O)C23CCC3)cc1
Activity (LNCaP [5]): Active
Activity (LNCaP [7]): Active
Activity (LNCaP [8]): Active
Activity [9]: Active
IC50 (LNCaP [1]): 124 nM
Activity (LAPC4 [10]): Active
Activity (LAPC4 [11]): Dose-dependent effect
inhibition (LNCaP [2]): Active

CC(O)(CS(=O)(=O)c1ccc(F)cc1)C(=O)Nc1ccc(C#N)c(C(F)(F)F)c1 (stereo not drawn) [BICALUTAMIDE]
inhibition (LNCaP [2]): inactive
concentration (Serum): 10000 µM

CNC(=O)c1ccc(N2C(=S)N(c3ccc(C#N)c(C(F)(F)F)c3)C(=O)C23CCC3)cc1F
inhibition (LNCaP [3]): Dose-dependent effect
concentration (Serum): 9900 µM
Activity (LNCaP [12]): Active
Activity (LNCaP [13]): Active
Activity (LNCaP [14]): Active
Activity (LNCaP [4]): Active
Activity (LNCaP [15]): Active
